ChEMBL document CHEMBL1122999 (J Med Chem, 1985)

How the values were obtained:
Rattus norvegicus [1] = organism: Rattus norvegicus; experiment: Inhibition of GABA uptake from rat diencephalon-midbrain at 100 uM concentration; format: functional
Rattus norvegicus [2] = organism: Rattus norvegicus; experiment: Inhibition of GABA uptake from rat diencephalon-midbrain at 10 uM concentration; format: functional
In short: (§1)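 P2 synaptosomal fraction prepared from rat brain in 0.32 M sucrose by 1000g and 16500g spins. About 150 µg protein preincubated 15 min at 37 °C with inhibitor in oxygenated Tris/NaCl buffer, pH 7.4, containing 2.7 mM CaCl2 and 10 µM aminooxyacetic acid. Uptake of 1 µM [3H]GABA run for 3 min, then filtered and counted. Accumulation at 0 °C subtracted. Screening at 10, 1 and 0.1 µM in quadruplicate on pooled diencephalon-midbrain tissue.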

[3] = target: GABA-A receptor; anion channel; experiment: Displacement of [3H]- muscimol from GABA-A receptor from rat cerebellum membrane at 0.24-0.45 uM; format: tissue-based
Rattus norvegicus [4] = organism: Rattus norvegicus; experiment: (§2) Inhibition of GABA uptake from rat diencephalon-midbrain,; format: functional
[5] = target: 4-aminobutyrate aminotransferase, mitochondrial (Rattus norvegicus) (UniProt P50554); experiment: Percent of enzyme inhibition by Gamma-amino-N-butyrate transaminase assay method; details: concentration not given here
In short: (§3)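 Rat diencephalon-midbrain homogenate in Tris-HCl pH 8.0 with Triton X-100. Incubated with 2 mM α-ketoglutarate, 0.2 mM GABA and 20 µM pyridoxal phosphate, test agent at 1 mM final, 30 min at 37 °C. Blanks held at 4 °C. Glutamate formed read fluorometrically as NADH via glutamate dehydrogenase.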

[6] = target: T1, Glutamate decarboxylase 1 (Rattus norvegicus) (UniProt P18088); experiment: Percent of enzyme inhibition by Glutamate decarboxylase (GAD) assay method; details: concentration not given here
T1 sequence (whole entry): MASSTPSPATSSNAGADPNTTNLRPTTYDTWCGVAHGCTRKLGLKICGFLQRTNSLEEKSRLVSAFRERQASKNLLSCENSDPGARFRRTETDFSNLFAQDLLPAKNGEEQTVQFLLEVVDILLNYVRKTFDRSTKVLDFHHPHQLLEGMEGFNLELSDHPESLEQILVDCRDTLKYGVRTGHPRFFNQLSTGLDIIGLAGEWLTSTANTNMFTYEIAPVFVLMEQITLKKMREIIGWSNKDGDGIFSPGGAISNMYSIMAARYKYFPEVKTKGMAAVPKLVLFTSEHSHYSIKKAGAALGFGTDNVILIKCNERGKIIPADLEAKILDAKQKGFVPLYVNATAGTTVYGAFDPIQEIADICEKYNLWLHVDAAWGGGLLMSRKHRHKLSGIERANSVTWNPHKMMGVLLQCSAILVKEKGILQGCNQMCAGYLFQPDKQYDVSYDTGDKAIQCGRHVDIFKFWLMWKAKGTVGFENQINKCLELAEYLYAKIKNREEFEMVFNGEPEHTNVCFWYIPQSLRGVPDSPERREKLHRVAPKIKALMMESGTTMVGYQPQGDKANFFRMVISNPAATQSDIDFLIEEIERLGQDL
In short: (§4)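 Homogenate of rat diencephalon-midbrain in phosphate buffer pH 6.5 with Triton X-100. Incubated with 5 mM l-glutamate, 10 µM pyridoxal phosphate and test agent at 1 mM final, 30 min at 37 °C. Stopped by boiling; boiled-enzyme blanks used. GABA formed quantified fluorometrically with GABAase and NADPH.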

[7] = target: T2, GABA-A receptor; anion channel (Rattus norvegicus) (UniProt O09028+P15431+P18506+P18508+P19969+P20236+P23574+P23576+P28471+P28473+P30191+P62813+P63079+P63138+Q91ZM7+Q9ES14); experiment: Displacement of [3H]- muscimol from GABA-A receptor from rat cerebellum membrane at 100 uM; format: tissue-based
Rattus norvegicus [8] = organism: Rattus norvegicus; experiment: (§5) Inhibition of Norepinephrine uptake from rat diencephalon-midbrain; format: functional
[9] = as §2; details: concentration not given here
In short: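 Rat diencephalon-midbrain P2 synaptosomal fraction (0.32 M sucrose homogenate, differential centrifugation), pooled from three rats. Preincubated 15 min at 37 °C with inhibitor in oxygenated Tris/NaCl buffer pH 7.4 containing 2.7 mM CaCl2 and 10 µM aminooxyacetic acid. Then 3 min uptake of 1 µM [3H]GABA, filtration, scintillation counting, minus 0 °C uptake. Screened at 10, 1, 0.1 µM in quadruplicate.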

[10] = target: T1, Glutamate decarboxylase 1 (Rattus norvegicus); experiment: Percent of enzyme inhibition by Glutamate decarboxylase assay method; details: concentration not given here; in short: as §4
Rattus norvegicus [11] = organism: Rattus norvegicus; experiment: Inhibition of GABA uptake from rat diencephalon-midbrain at 1 uM concentration; format: functional; in short: as §1
[12] = target: Norepinephrine transporter (Rattus norvegicus, UniProt Q9WTR4); experiment: as §5
[13] = as §2; in short: as §1
[14] = Dissociation constant pKa (N) of the compound; format: physicochemical
[15] = Dissociation constant pKa (CO2H) of the compound; format: physicochemical
Rattus norvegicus [16] = organism: Rattus norvegicus; experiment: Inhibition of GABA uptake from rat diencephalon-midbrain; format: functional; in short: as §1
[17] = target: 4-aminobutyrate aminotransferase, mitochondrial (Rattus norvegicus) (UniProt P50554); experiment: Percent inhibition of Gamma-amino-N-butyrate transaminase from rat was evaluated; details: concentration not given here; in short: as §3
[18] = target: T2, GABA-A receptor; anion channel (Rattus norvegicus); experiment: Percent inhibition of [3H]- Diazepam binding to GABA-A Benzodiazepine receptor of rat frontal cortex membranes; format: cell membranes; details: Membrane, concentration not given here
In short: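 Rat frontal cortex membranes with 1.5 nM [3H]diazepam (KD 9.7 nM). Nonspecific binding defined with 3 µM diazepam.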

[19] = target: T1, Glutamate decarboxylase 1 (Rattus norvegicus); experiment: Percent inhibition of Glutamate decarboxylase from rat was evaluated; details: concentration not given here; in short: as §4
[20] = target: D(2) dopamine receptor (Rattus norvegicus) (UniProt P61169); experiment: Percent inhibition of Dopamine receptor D2 from rat striatal membrane using [3H]- spiroperidol as radioligand at 50 uM
In short: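 Rat striatal membranes with 0.22 nM [3H]spiroperidol (KD 0.287 nM). Nonspecific binding defined with 1 µM d-butaclamol.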

[21] = Dissociation constant pKa (N) was evaluated; format: physicochemical
[22] = target: Adrenergic receptor alpha-1 (Rattus norvegicus) (UniProt P15823+P23944+P43140); experiment: Percent inhibition of alpha-1 adrenergic receptor from rat cortical membrane using [3H]- WB-4101 as radioligand at 10 uM
In short: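 Rat cortical membranes labelled with 0.22 nM [3H]WB4101 (KD 0.306 nM). Nonspecific binding defined with 100 µM norepinephrine.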

[23] = target: Serotonin 1 (5-HT1) receptor (Rattus norvegicus) (UniProt P28564+P30940+P19327+P28565); experiment: Percent inhibition of 5-hydroxytryptamine 1 receptor from rat cortex membrane using [3H]- serotonin as radioligand at 33 uM
[24] = target: Muscarinic acetylcholine receptor (Rattus norvegicus) (UniProt P08482+P08483+P08485+P08911+P10980); experiment: Percent inhibition of Muscarinic acetylcholine receptor from rat striatal membrane using [3H]- QNB as radioligand at 100 uM
In short: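 Displacement on rat striatal membranes using 0.23 nM [3H]QNB (KD 0.20 nM). Nonspecific binding defined with 1 µM atropine.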

[25] = Distribution coefficient was evaluated; format: physicochemical; details: octanol/water
In short: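 Distribution coefficient (log D) measured between 1-octanol and phosphate buffer, pH 7.4.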

[26] = Dissociation constant pKa (CO2H) was evaluated; format: physicochemical
[27] = target: T2, GABA-A receptor; anion channel (Rattus norvegicus); details: Cerebellum, 0.003-0.006 uM

4-aminobutyrate aminotransferase, mitochondrial (Rattus norvegicus), sequence (P50554 28-500 limits assumed): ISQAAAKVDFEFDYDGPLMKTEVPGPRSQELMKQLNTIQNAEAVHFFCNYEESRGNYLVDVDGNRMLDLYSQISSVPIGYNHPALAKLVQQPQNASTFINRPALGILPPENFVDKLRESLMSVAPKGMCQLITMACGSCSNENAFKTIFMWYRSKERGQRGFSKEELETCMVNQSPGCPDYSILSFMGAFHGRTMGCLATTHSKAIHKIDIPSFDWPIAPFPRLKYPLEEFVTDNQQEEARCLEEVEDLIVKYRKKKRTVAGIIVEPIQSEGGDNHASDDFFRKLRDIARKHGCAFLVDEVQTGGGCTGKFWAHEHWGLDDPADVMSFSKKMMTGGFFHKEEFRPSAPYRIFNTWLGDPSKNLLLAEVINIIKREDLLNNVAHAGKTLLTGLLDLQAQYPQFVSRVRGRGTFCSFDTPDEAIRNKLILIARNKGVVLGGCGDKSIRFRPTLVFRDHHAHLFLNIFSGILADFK
Norepinephrine transporter, sequence (Q9WTR4 whole entry): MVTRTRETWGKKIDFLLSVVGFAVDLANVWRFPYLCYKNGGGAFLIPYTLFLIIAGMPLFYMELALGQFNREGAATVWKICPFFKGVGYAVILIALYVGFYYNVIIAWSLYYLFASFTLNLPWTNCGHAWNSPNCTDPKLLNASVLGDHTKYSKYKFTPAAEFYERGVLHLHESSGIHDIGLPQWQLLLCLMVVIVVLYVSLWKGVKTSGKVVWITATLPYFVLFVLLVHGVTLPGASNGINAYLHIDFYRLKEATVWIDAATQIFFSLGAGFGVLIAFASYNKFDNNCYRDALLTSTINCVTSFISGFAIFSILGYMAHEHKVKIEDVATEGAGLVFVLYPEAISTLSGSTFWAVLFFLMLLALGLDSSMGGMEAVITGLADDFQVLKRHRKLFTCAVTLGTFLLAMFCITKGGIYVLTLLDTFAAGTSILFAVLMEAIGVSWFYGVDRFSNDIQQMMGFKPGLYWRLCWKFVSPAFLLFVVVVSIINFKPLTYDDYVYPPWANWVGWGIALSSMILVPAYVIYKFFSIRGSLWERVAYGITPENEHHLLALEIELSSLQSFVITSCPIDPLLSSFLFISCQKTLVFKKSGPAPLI
D(2) dopamine receptor (Rattus norvegicus), sequence (P61169 whole entry): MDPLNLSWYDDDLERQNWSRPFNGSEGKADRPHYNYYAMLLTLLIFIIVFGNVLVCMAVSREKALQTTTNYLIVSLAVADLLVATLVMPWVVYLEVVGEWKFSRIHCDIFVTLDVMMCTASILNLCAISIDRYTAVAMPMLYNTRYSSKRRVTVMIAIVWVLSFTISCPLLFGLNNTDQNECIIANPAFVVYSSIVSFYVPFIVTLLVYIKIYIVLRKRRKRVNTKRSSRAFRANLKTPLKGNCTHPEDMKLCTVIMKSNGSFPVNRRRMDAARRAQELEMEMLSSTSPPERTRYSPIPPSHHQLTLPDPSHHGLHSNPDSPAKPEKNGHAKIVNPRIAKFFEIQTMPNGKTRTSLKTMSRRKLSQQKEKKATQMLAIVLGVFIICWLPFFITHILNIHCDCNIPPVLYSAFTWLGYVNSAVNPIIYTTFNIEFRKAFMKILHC

Compound `CCOC(=O)C1CCCN(CCC=C(c2ccccc2)c2ccccc2)C1` (configuration not stated) has an Increase (Rattus norvegicus [1]) of 17%.

In the case of `O=C(O)C1CCCN(CCCC(c2ccccc2)c2ccccc2)C1` (configuration not stated), the Inhibition (Rattus norvegicus [2]) is reported as 27%.

`O=C(O)CC1CCNC1` (configuration not stated) gave an IC50 [3] of 0.33 µM and an IC50 (Rattus norvegicus [4]) of 1.54 µM.

With `O=C(O)C1=CCCNC1` [GUVACINE] the inhibition [5] was 7%, the inhibition [6] was 0% and the inhibition [7] was 27%. For the same compound, the IC50 (Rattus norvegicus [4]) was 4.92 µM.

Work on `O=C(O)C1CNCCC1O` (configuration not stated) yielded an Inhibition (Rattus norvegicus [8]) of 7%, an inhibition [7] of 10% and an IC50 (Rattus norvegicus [4]) of 4.56 µM.

For `O=C(O)C1CCCN(CC=C(c2ccccc2)c2ccccc2)C1` (configuration not stated), the Inhibition (Rattus norvegicus [2]) was 5%.

`O=C(O)[C@@H]1CCCNC1` [(R)-NIPECOTIC ACID] gave an IC50 (Rattus norvegicus [4]) of 1.69 µM.

Compound `COC(=O)C1=CCCNC1` has an inhibition [9] of 4%.

Compound `NOCC(=O)O` has an inhibition [5] of 83%.

Compound `NNC(=O)c1ccncc1` has an inhibition [10] of 42%.

In the case of `O=C(O)C1CCCN(CCCC=C(c2ccccc2)c2ccccc2)C1` (configuration not stated), the Inhibition (Rattus norvegicus [11]) is reported as 31%.

Work on `O=C(O)CCCNCCC=C(c1ccccc1)c1ccccc1` yielded an IC50 [12] of 35.1 µM, an inhibition [7] of 35% and an IC50 [13] of 16.5 µM.

`O=C(O)C1CN(CCC=C(c2ccccc2)c2ccccc2)CCC1O` (configuration not stated) gave an IC50 [12] of 33.6 µM, an inhibition [7] of 48% and an IC50 [13] of 0.26 µM.

For `O=C(O)C1CCCNC1` (configuration not stated) [NIPECOTIC ACID], the pKa [14] was 10.3, the pKa [15] was 3.45 and the inhibition [5] was 3%. It also gave an inhibition [10] of 0% and an IC50 (Rattus norvegicus [4]) of 3.94 µM.

For `O=C(O)[C@H]1CCCNC1` [(S)-NIPECOTIC ACID], the IC50 (Rattus norvegicus [16]) was 9.88 µM.

With `O=C(O)[C@H]1CCCN(CCC=C(c2ccccc2)c2ccccc2)C1` the IC50 (Rattus norvegicus [8]) was 180 µM and the IC50 (Rattus norvegicus [4]) was 1.91 µM.

With `NC1CCCC(C(=O)O)C1` (configuration not stated) the IC50 (Rattus norvegicus [4]) was 8.13 µM.

With `CN(C)CCCN1c2ccccc2CCc2ccccc21` [IMIPRAMINE] the Inhibition (Rattus norvegicus [1]) was 68% and the IC50 (Rattus norvegicus [8]) was 0.027 µM.

Compound `O=C(O)CC1CCN(CCC=C(c2ccccc2)c2ccccc2)C1` (configuration not stated) has an IC50 [12] of 108 µM, an inhibition [7] of 20% and an IC50 [13] of 0.12 µM.

In the case of `CCOC(=O)C1CCCNC1` (configuration not stated), the Inhibition (Rattus norvegicus [1]) is reported as 52%.

With `O=C(O)C1=CCCN(CCC=C(c2ccccc2)c2ccccc2)C1` the inhibition [17] was 9%, the IC50 (Rattus norvegicus [8]) was 58.2 µM and the inhibition [18] was 5%. For the same compound, the inhibition [19] was 7%, the inhibition [7] was 8% and the IC50 (Rattus norvegicus [4]) was 0.2 µM.

`O=C(O)[C@@H]1CCCN(CCC=C(c2ccccc2)c2ccccc2)C1` showed an IC50 (Rattus norvegicus [8]) of 123 µM and an IC50 (Rattus norvegicus [4]) of 0.11 µM.

For `O=C(O)C1CCCN(CCC=C(c2ccccc2)c2ccccc2)C1` (configuration not stated), the inhibition [20] was 22%, the pKa [21] was 9.36 and the inhibition [17] was 12%. The inhibition [22] was 12%, the inhibition [23] was 16% and the inhibition [24] was 12%. For the same compound, the IC50 (Rattus norvegicus [8]) was 117 µM, the inhibition [18] was 21% and the logD [25] was 1.14. For the same compound, the pKa [26] was 3.32, the inhibition [19] was 7% and the inhibition [7] was 8%. The IC50 (Rattus norvegicus [4]) was 0.2 µM.

Work on `NCc1cc(O)no1` yielded an inhibition [27] of 0.004%.

For `O=C(O)C1CCCC(NCCC=C(c2ccccc2)c2ccccc2)C1` (configuration not stated), the Inhibition (Rattus norvegicus [2]) was 54% and the IC50 (Rattus norvegicus [8]) was 29.9 µM.
